Consider six compounds from ChEMBL document CHEMBL1134834, “Quinoxalinylethylpyridylthioureas (QXPTs) as potent non-nucleoside HIV-1 reverse transcriptase (RT) inhibitors. Further SAR studies and identification of a novel orally bioavailable hydrazine-based antiviral agent” (J Med Chem, 2001).

For data set [1], the target named is T1, Human immunodeficiency virus type 1 reverse transcriptase (Human immunodeficiency virus 1, UniProt Q72547). The data set can be described thus: Inhibition of HIV-1 wild-type RT.
For data set [2], the target named is Human immunodeficiency virus type 1 reverse transcriptase (Human immunodeficiency virus 1, UniProt Q72547, Y181I). Put plainly: Inhibition of HIV-1 Mutant HIV-1 RT enzymes containing the single amino acid substitution Y181I.
Data set [3] concerns the target Human immunodeficiency virus type 1 reverse transcriptase (Human immunodeficiency virus 1, UniProt Q72547, V106A). Put plainly: Inhibition of HIV-1 Mutant HIV-1 RT enzymes containing the single amino acid substitution V106A.
Data set [4] has as its target Human immunodeficiency virus type 1 reverse transcriptase (Human immunodeficiency virus 1, UniProt Q72547, Y188L). The data set can be described thus: Inhibition of HIV-1 Mutant HIV-1 RT enzymes containing the single amino acid substitution Y188L.
Data set [5] deals with T1, Human immunodeficiency virus type 1 reverse transcriptase. Put plainly: Inhibition of HIV-1 Mutant HIV-1 RT enzymes containing the single amino acid substitution […].
The test system of data set [6] is Mus musculus. Put plainly: Volume distribution was determined after subcutaneous administration of a dose of 20 mg/kg in mice. The class given is ADME, organism-based. More on the design: dose 20 mg/kg, route subcutaneous. As to conditions: in vivo, sc. Put shortly:
(§1)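 Mice dosed at 20 mg/kg, either subcutaneously or orally; plasma drug level measured by HPLC with an internal standard; n = 3 per point. Cmax and tmax read from the concentration-time curves. Clearance assumes complete subcutaneous absorption. Elimination t1/2, Vd and AUC derived from plasma curves. Relative oral bioavailability computed as oral AUC over subcutaneous AUC.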

Data set [7] has as its system Mus musculus. The data set can be described thus: Area under curve was determined after subcutaneous administration of a dose of 20 mg/kg in mice. The class given is ADME, organism-based. More on the design: dose 20 mg/kg, route subcutaneous. As to conditions: in vivo, sc. In outline:
as §1

The nature of data set [8]: Half life period was determined after oral administration in mice. The class given is ADME, organism-based. The settings on record: mouse, in vivo. In outline:
as §1

Data set [9] relates to C8166. Put plainly: Antiviral activity alone against HIV-IIIB in C8166 cells. The data set is classed as functional, cell-based. The settings on record: Homo sapiens. Put shortly:
(§2)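 C8166 CD4+ T-cell line (HTLV-I genome, only tat expressed) acutely infected with lymphocytotropic HIV-1 IIIB. […] Read-out is HIV-p24 antigen in supernatants. AZT positive control was run at the same time. SI = IC50/EC50.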

Data set [10] deals with Daudi. The data set can be described thus: Cytotoxicity against Daudi Human(DH) cell line (O.D.=0.129+/-0.018). The data set is classed as functional. The settings on record: read-out: TC50 (the source's name).
Data set [11] deals with Mus musculus. Put plainly: Area under curve was determined after oral administration in mice. The class given is ADME, organism-based. The settings on record: in vivo. In outline: as §1
The nature of data set [12]: Half life period was determined after subcutaneous administration of a dose of 20 mg/kg in mice. More on the design: dose 20 mg/kg, route subcutaneous. As to conditions: mouse, in vivo, sc. The data set is classed as ADME, organism-based. In outline: as §1
Data set [13] deals with Human immunodeficiency virus 1. The data set can be described thus: Inhibition of HIV-1-p24 antigen production in monocyte-macrophages (cytotoxicity of the compound). The class given is organism-based. Put shortly:
(§3)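 Macrophages from adherent PBMC (10^6/mL, RPMI-1640 with 20% heat-inactivated FCS), 10^5 per well, >95% pure, infected with monocytotropic HTLV-III Ba-L. Antiviral activity read 14 days after infection. […] SI = IC50/EC50. AZT control run in parallel.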

Data set [14] can be described thus: Subcutaneous absorption was determined fter subcutaneous administration of a dose of 20 mg/kg in mice. The data set is classed as ADME, organism-based. Further details: dose 20 mg/kg, route subcutaneous. As to conditions: mouse, in vivo, sc. Put shortly: as §1
Data set [15] concerns NSO. The data set can be described thus: Cytotoxicity against NSO murine cell line (O.D.=0.125+/-0.015). The class given is functional. The settings on record: Mus musculus, read-out: TC50 (the source's name).
Data set [16] concerns Human immunodeficiency virus 1. Put plainly: Inhibition of HIV-1-p24 antigen production in monocyte-macrophages (in vitro anti-HIV-1 activity). The data set is classed as functional, organism-based. In outline:
as §3

Data set [17] deals with C8166. The data set can be described thus: Synergistic antiviral activity with AZT (DDI), against HIV-IIIB in C8166 cells (combination index in association with DDI). The settings on record: Homo sapiens. The class given is functional, cell-based. Put shortly:
(§4)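 C8166 cells infected with HIV-IIIB and treated with compound combined with AZT (or DDI). Combination index calculated by the Chou-Talalay multiple drug effect analysis under both mutually exclusive and mutually nonexclusive assumptions.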

Data set [18] in a line: Cytotoxicity against normal human lymphocytes(HL) (O.D.=0.114+/-0.01). The data set is classed as functional. As to conditions: read-out: TC50 (the source's name).
Data set [19] in a line: Bioavailability was determined after subcutaneous administration of a dose of 20 mg/kg in mice. The class given is ADME, organism-based. The settings on record: mouse, in vivo, po, in the assay text read “oral” for “subcutaneous”. In outline:
as §1

Data set [20] concerns C8166. The data set can be described thus: Synergistic antiviral activity of AZT (DDI) with the compound, against HIV-IIIB in C8166 cells (combination index in association with DDI). The class given is functional, cell-based. As to conditions: Homo sapiens. In outline: as §4
Data set [21] has as its system NIH3T3. The data set can be described thus: Cytotoxicity against 3T3 fibroblasts (3T3F) murine cell line (O.D.=0.131+/-0.014). The class given is functional. As to conditions: Mus musculus, read-out: TC50 (the source's name).
Data set [22] concerns C8166. Put plainly: Concentration which produces a 50% survival of HIV-1 infected cells relative to uninfected control C8166 cell (in vitro anti-HIV activity). The class given is functional, cell-based. The settings on record: Homo sapiens.
Data set [23] concerns C8166. The data set can be described thus: (§5) Concentration which results in 50% survival of uninfected untreated control C8166 cells (cytotoxicity of the compound). The data set is classed as functional, cell-based. As to conditions: Homo sapiens. In outline: (§6)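 Toxicity in uninfected C8166 cells by MTT reduction to formazan, read spectrophotometrically.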
The subject of data set [24] is CEM-SS. The data set can be described thus: (§7) Concentration which results in 50% survival of uninfected untreated control CEM-SS cells (cytotoxicity of the compound). The settings on record: Homo sapiens. The class given is cell-based.
Data set [25] has as its system C8166. The data set is described as §5. The data set is classed as cell-based. The settings on record: Homo sapiens. In outline:
as §6

A short description of data set [26]: Selectivity index was determined in CEM-SS cells. The data set is classed as functional. In outline:
(§8)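 CEM-SS T4 lymphocytes infected with wild-type HIV-1. Protection from virus-induced cell death is scored against an AZT-treated positive control run under identical conditions. […] SI = IC50/EC50.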

A short description of data set [27]: Selectivity index was determined in C8166 cells. The data set is classed as functional. In outline:
as §2

The test system of data set [28] is Human immunodeficiency virus 1. The data set can be described thus: Concentration which produces a 50% survival of HIV-1 infected cells relative to uninfected control C8166 cells. The data set is classed as functional, organism-based. As to conditions: Human immunodeficiency virus 1, C8166.
A short description of data set [29]: Cytotoxicity on normal human lymphocytes(HL) (O.D.=0.114+/-0.01). The settings on record: read-out: TC50 (the source's name). The data set is classed as functional.
Data set [30] deals with CEM-SS. Put plainly: Concentration which produces a 50% survival of HIV-1 infected cells relative to uninfected control CEM-SS cells (in vitro anti-HIV activity). The data set is classed as functional, cell-based. As to conditions: Homo sapiens. In outline: as §8
For data set [31], the system named is Daudi. Put plainly: Cytotoxicity on Daudi Human(DH) cell line (O.D.=0.129+/-0.018). The data set is classed as functional. As to conditions: read-out: TC50 (the source's name).
Data set [32] relates to NIH3T3. The data set can be described thus: Cytotoxicity on 3T3 fibroblasts (3T3F) murine cell line (O.D.=0.131+/-0.014). The class given is functional. The settings on record: Mus musculus, read-out: TC50 (the source's name).
Data set [33] concerns C8166. Put plainly: Synergistic antiviral activity of AZT (DDI) with the compound, against HIV-IIIB in C8166 cells. The class given is functional, cell-based. As to conditions: Homo sapiens. In outline:
as §4

The species entered for data set [34] is Mus musculus. Put plainly: Cytotoxicity on NSO murine cell line (O.D.=0.125+/-0.015). The settings on record: read-out: TC50 (the source's name). The data set is classed as functional.
In data set [35] the target is Human immunodeficiency virus type 1 reverse transcriptase (Human immunodeficiency virus 1, UniProt Q72547, K103N). Put plainly: Inhibition of HIV-1 Mutant HIV-1 RT enzymes containing the single amino acid substitution K103N.
Data set [36] deals with C8166. Put plainly: Synergistic antiviral activity with AZT (DDI), against HIV-IIIB in C8166 cells. The class given is functional, cell-based. The settings on record: Homo sapiens. Put shortly: as §4
The test system of data set [37] is CEM-SS. The data set is described as §7. The settings on record: Homo sapiens, read-out: IC50 (the source's name). The data set is classed as functional, cell-based.
For data set [38], the target named is Human immunodeficiency virus type 1 protease (Human immunodeficiency virus 1) (UniProt Q72874). Put plainly: Inhibition of HIV-1 Mutant HIV-1 RT enzymes containing the single amino acid substitution K103N; NA means Not active. In outline: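 Template poly(rA)oligo(dT) 10:1 (0.3 µM 3′-OH ends) with 10 µM [3H]-dTTP, 37 °C. TCA-precipitable radioactivity counted. Ki from Lineweaver-Burk and Dixon plots, inhibitor 0.2-5 Ki, triplicate.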

For orientation: pKi means the negative decadic logarithm of the Ki, by convention in mol/L. Read a low pKi as a large Ki. By half-life is commonly meant the time needed for the level to fall by half in the phase considered. As usually defined, the pEC50 is −log10 of the EC50, conventionally taken in molar units. A word on the pIC50: it is the IC50 on a negative log10 scale, so that one unit is a factor of ten. Low values mean a large IC50, high ones a small IC50. By Tmax is commonly meant the time at which the peak concentration occurs. As usually defined, the bioavailability is the share of a dose that reaches the circulation, judged against a reference dose that is usually intravenous.

pEC50, pIC50, pKi: −log10 of the molar value. Active and inactive are the calls of the source.

`O=C(NNc1nc2ccccc2n2cccc12)c1ccccn1` had a pKi in data set [1] of 5.40.
Consider `O=c1c2cccn2c2c(F)cc(F)cc2n1CCNC(=S)Nc1ccc(Br)cn1`, for which the pKi in data set [2] was 5.80; in data set [1] it was 7.66; in [3], 7.52; in data set [4], 6.35; in data set [5], 7.00.
In turn, `O=C(NNc1nc2ccccc2n2cccc12)c1cnccn1` returned a Vd in data set [6] of 3 L/kg. Besides, the AUC in data set [7] turned out to be 48.7 nM hr-1 ml-1; in data set [11] it was 21.7 nM hr-1 ml-1. Also, the half-life in data set [8] was 1.4 h; in data set [12] it was 1.5 h. Moreover, the pEC50 in data set [9] is 6.35; in data set [16], 6.70; in data set [17], 6.85; in data set [20], 7.01; in [22], 6.40. The pKi was 5.60 in data set [2]; 6.72 in [1]; 6.10 in data set [3]; 5.74 in data set [4]; 6.52 in data set [5]. In addition, the CC50 in data set [10] was determined as 860000 nM; in data set [15] it was 870000 nM; in data set [18], 870000 nM; in [21], 880000 nM. The pIC50 in data set [13] was 4.60; in data set [23], 4.74. In addition, in data set [14], the Tmax is 2 h. The compound also showed a bioavailability in data set [19] of 45%.
As to `Cc1cn([C@H]2C[C@H](N=[N+]=[N-])[C@@H](CO)O2)c(=O)[nH]c1=O` [ZIDOVUDINE], the figures for the negative logarithm of the IC50 (pIC50) in data set [24] and in data set [25] were under 6.00 and under 4.00, respectively. Moreover, the results for the SI in [26] and in [27] were 526 and over 250, respectively. This compound also gave a pEC50 in data set [28] of 6.40.
With `O=c1c2nccn2c2ccccc2n1CCNC(=S)Nc1ccc(Br)cn1`, the CC50 was 670000 nM in data set [29]; 680000 nM in data set [31]; 690000 nM in [32]; 680000 nM in data set [34]; over 2000 nM in [37]. Moreover, the pEC50 in data set [30] was 7.89; in data set [9], 6.23; in data set [33], 7.18; in data set [36] it was 6.34; in data set [28], 6.49. The pKi in [2] was 5.85; in data set [1], 6.60; in data set [3], 6.46; in data set [4] it was 5.30; in data set [35], 6.62; in data set [5], 6.00. The SI is given as over 150 in [26] and 275 in data set [27]. This compound had a pIC50 in data set [23] of 4.06.
In the case of `O=c1c2cccn2c2c(F)cc(F)cc2n1CC/N=C(\S)Nc1ccc(Br)cn1`, the NA result in data set [38] was “inactive”. Besides, the pIC50 in [24] is under 5.70. The compound further showed a pEC50 in [30] of 7.07. The same compound returned an SI in data set [26] of over 23.
